Assay results: ChEMBL document CHEMBL5030522, “A Convenient Chemoenzymatic Preparation of Chimeric Macrocyclic Peptide Antibiotics with Potent Activity against Gram-Negative Pathogens” (2021)
Values after ≈ are worked out from the molar mass of the structure shown. Numbered stars: 1 amine (or outer) side, 2 acyl side, 3 side chain; on linkers, the order of the positions; unused ones are H or OH. Bridge positions count the residues as written; N and C are the ends. Square brackets hold non-standard residues; d marks the D form. Peptide text beside a SMILES is read from it. I, II: the chains in the order shown. X3 = NC(=O)[C@H](Cc1cn(CCCCC(=O)[*:2])nn1)N[*:1]; Tle = CC(C)(C)[C@H](N)C(=O)O; dDab = NCC[C@@H](N)C(=O)O; hSer = N[C@@H](CCO)C(=O)O; Dab = NCC[C@H](N)C(=O)O

Key:
Type in all cases: functional
[1] = tested on: Pseudomonas aeruginosa; assay: Antibacterial activity against Pseudomonas aeruginosa NRZ 08418 producing NDM1 assessed as inhibition of bacterial growth after 16 hrs by broth microdilution method
Method in brief: (§1)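 MIC per CLSI broth microdilution. Strains streaked from glycerol stocks on blood agar, 16 h at 37 °C. Single colonies inoculated into cation-adjusted Mueller-Hinton broth (10 mg L–1 Mg2+, 25 mg L–1 Ca2+). Peptides serially diluted in this broth with 0.002% (v/v) final polysorbate-80 in polypropylene plates. Inoculum 5 × 10^5 CFU mL–1. Plates sealed, 16 h at 37 °C, growth scored visually. MIC in μg/mL, triplicates on two separate days.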

[2] = tested on: Pseudomonas aeruginosa; assay: Antibacterial activity against Pseudomonas aeruginosa producing NDM1 assessed as inhibition of bacterial growth after 16 hrs by broth microdilution method
Method in brief: (§2)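 CLSI broth microdilution. Strains grown from glycerol stocks on blood agar 16 h at 37 °C; colonies used to inoculate CAMHB containing 10 mg L–1 Mg2+ and 25 mg L–1 Ca2+. Peptides dissolved in CAMHB with 0.002% (v/v) final polysorbate-80, serially diluted in polypropylene plates; inoculum 5 × 10^5 CFU mL–1. Sealed, 16 h at 37 °C, growth scored visually. MIC in μg/mL; three or more measurements on multiple days.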

[3] = tested on: Klebsiella pneumoniae; assay: Antibacterial activity against Klebsiella pneumoniae ATCC 11228 assessed as inhibition of bacterial growth after 16 hrs by broth microdilution method; method in brief: as §1
[4] = tested on: Staphylococcus aureus; assay: Antibacterial activity against methicillin resistant Staphylococcus aureus USA300 by measuring MIC after 16 hrs by broth microdilution method; method in brief: as §2
[5] = tested on: Acinetobacter baumannii; assay: Antibacterial activity against multidrug-resistant Acinetobacter baumannii assessed as inhibition of bacterial growth after 16 hrs by broth microdilution method; method in brief: as §2
[6] = tested on: Escherichia coli; assay: Antibacterial activity against Escherichia coli producing MCR2 assessed as inhibition of bacterial growth after 16 hrs by broth microdilution method; method in brief: as §1
[7] = tested on: Acinetobacter baumannii; assay: Antibacterial activity against Acinetobacter baumannii ATCC 9955 assessed as inhibition of bacterial growth after 16 hrs by broth microdilution method; method in brief: as §1
[8] = tested on: Acinetobacter baumannii; assay: Antibacterial activity against Acinetobacter baumannii ATCC 17978 assessed as inhibition of bacterial growth after 16 hrs by broth microdilution method; method in brief: as §1
[9] = tested on: Escherichia coli; assay: Antibacterial activity against Escherichia coli ATCC 35218 assessed as inhibition of bacterial growth after 16 hrs by broth microdilution method; method in brief: as §1
[10] = tested on: Klebsiella pneumoniae; assay: Antibacterial activity against Klebsiella pneumoniae producing NDM1 assessed as inhibition of bacterial growth after 16 hrs by broth microdilution method; method in brief: as §1
[11] = tested on: Escherichia coli; assay: Antibacterial activity against Escherichia coli producing MCR1 assessed as inhibition of bacterial growth after 16 hrs by broth microdilution method; method in brief: as §1
[12] = tested on: Escherichia coli; assay: Antibacterial activity against Escherichia coli producing NDM1 assessed as inhibition of bacterial growth after 16 hrs by broth microdilution method; method in brief: as §2
[13] = tested on: Escherichia coli; assay: Antibacterial activity against Escherichia coli producing MCR3 assessed as inhibition of bacterial growth after 16 hrs by broth microdilution method; method in brief: as §1
[14] = tested on: Pseudomonas aeruginosa; assay: Antibacterial activity against Pseudomonas aeruginosa M-120 assessed as inhibition of bacterial growth after 16 hrs by broth microdilution method; method in brief: as §1
[15] = tested on: Acinetobacter baumannii; assay: Antibacterial activity against Acinetobacter baumannii NRZ 00687 producing NDM2 assessed as inhibition of bacterial growth after 16 hrs by broth microdilution method; method in brief: as §1
[16] = tested on: Pseudomonas aeruginosa; assay: Antibacterial activity against Pseudomonas aeruginosa ATCC 27853 assessed as inhibition of bacterial growth after 16 hrs by broth microdilution method; method in brief: as §1

CC(C)C[C@@H]1NC(=O)[C@@H](CC(C)C)NC(=O)[C@H](CCN)NC(=O)[C@@H](NC(=O)[C@H](CCN)NC(=O)[C@@H](NC(=O)CCCCn2cc(C[C@H](NC(=O)CC[C@@H]3NC(=O)[C@H](CCN)NC(=O)[C@H](Cc4ccc(O)cc4)NC(=O)[C@H]([C@@H](C)O)NC(=O)[C@H](C(C)C)NC(=O)[C@@H]4CCCN4C(=O)[C@@H](C)NC(=O)[C@H](CO)NC(=O)[C@H](C)NC(=O)[C@H](C(C)(C)C)NC(=O)[C@H](CCO)NC(=O)[C@H](Cc4c[nH]c5ccccc45)NC(=O)[C@H](CCO)NC(=O)[C@@H](CCN)NC3=O)C(N)=O)nn2)[C@@H](C)O)CCNC(=O)[C@H]([C@@H](C)O)NC(=O)[C@H](CCN)NC(=O)[C@H](CCN)NC1=O (I: cyclo([dDab][hSer]W[hSer][Tle]AS[dA]PVTY[Dab]E) / II: T[Dab][Dab][Dab][dL]L[Dab][Dab]T; linker I:14-II:N via X3; lactam II:3-II:C) was tested, and the MIC [1] was 4 µg/mL (≈ 1.5 µM), the MIC [2] was 2 µg/mL (≈ 0.749 µM) and the MIC [3] was 2 µg/mL (≈ 0.749 µM). The MIC [4] was over 64 µg/mL, the MIC [5] was 2 µg/mL (≈ 0.749 µM) and the MIC [6] was 4 µg/mL (≈ 1.5 µM). For the same compound, the MIC [7] was 2 µg/mL (≈ 0.749 µM), the MIC [8] was 1 µg/mL (≈ 0.375 µM) and the MIC [9] was 1 µg/mL (≈ 0.375 µM). The MIC [10] was 4 µg/mL (≈ 1.5 µM) and the MIC [11] was 4 µg/mL (≈ 1.5 µM).

Compound CC(C)C[C@@H]1NC(=O)[C@@H](CC(C)C)NC(=O)[C@H](CCN)NC(=O)[C@@H](NC(=O)[C@H](CCN)NC(=O)[C@@H](NC(=O)[C@H](CCN)NC(=O)CC[C@@H]2NC(=O)[C@H](CCN)NC(=O)[C@H](Cc3ccc(O)cc3)NC(=O)[C@H]([C@@H](C)O)NC(=O)[C@H](C(C)C)NC(=O)[C@@H]3CCCN3C(=O)[C@@H](C)NC(=O)[C@H](CO)NC(=O)[C@H](C)NC(=O)[C@H](C(C)(C)C)NC(=O)[C@H](CCO)NC(=O)[C@H](Cc3c[nH]c4ccccc34)NC(=O)[C@H](CCO)NC(=O)[C@@H](CCN)NC2=O)[C@@H](C)O)CCNC(=O)[C@H]([C@@H](C)O)NC(=O)[C@H](CCN)NC(=O)[C@H](CCN)NC1=O (I: cyclo([dDab][hSer]W[hSer][Tle]AS[dA]PVTY[Dab]E) / II: [Dab]T[Dab][Dab][Dab][dL]L[Dab][Dab]T; amide I:14-II:N; lactam II:4-II:C) has an MIC [1] of 0.8 µg/mL (≈ 0.316 µM), an MIC [2] of 0.4 µg/mL (≈ 0.158 µM) and an MIC [4] of over 6.4 µg/mL. For the same compound, the MIC [5] was 0.2 µg/mL (≈ 0.079 µM), the MIC [6] was 0.2 µg/mL (≈ 0.079 µM) and the MIC [7] was 0.2 µg/mL (≈ 0.079 µM). For the same compound, the MIC [12] was 0.1 µg/mL (≈ 0.0395 µM), the MIC [9] was 0.2 µg/mL (≈ 0.079 µM) and the MIC [13] was 0.2 µg/mL (≈ 0.079 µM). It also gave an MIC [10] of 0.8 µg/mL (≈ 0.316 µM) and an MIC [11] of 0.2 µg/mL (≈ 0.079 µM).

CC[C@H](C)CCCCC(=O)N[C@@H](CCN)C(=O)N[C@H](C(=O)N[C@@H](CCN)C(=O)N[C@H]1CCNC(=O)[C@H]([C@@H](C)O)NC(=O)[C@H](CCN)NC(=O)[C@H](CCN)NC(=O)[C@H](CC(C)C)NC(=O)[C@@H](CC(C)C)NC(=O)[C@H](CCN)NC1=O)[C@@H](C)O was tested, and the MIC [14] was 0.8 µg/mL (≈ 0.684 µM), the MIC [1] was 0.8 µg/mL (≈ 0.684 µM) and the MIC [2] was 0.4 µg/mL (≈ 0.342 µM). It also gave an MIC [3] of 0.1 µg/mL (≈ 0.0855 µM), an MIC [4] of over 6.4 µg/mL and an MIC [5] of 0.4 µg/mL (≈ 0.342 µM). For the same compound, the MIC [6] was over 6.4 µg/mL, the MIC [7] was 0.4 µg/mL (≈ 0.342 µM) and the MIC [15] was 0.2 µg/mL (≈ 0.171 µM). It also gave an MIC [12] of 0.1 µg/mL (≈ 0.0855 µM), an MIC [8] of 0.4 µg/mL (≈ 0.342 µM) and an MIC [9] of 0.1 µg/mL (≈ 0.0855 µM). It also gave an MIC [16] of 1.6 µg/mL (≈ 1.37 µM), an MIC [13] of 3.2 µg/mL (≈ 2.74 µM) and an MIC [10] of 1.6 µg/mL (≈ 1.37 µM). For the same compound, the MIC [11] was 3.2 µg/mL (≈ 2.74 µM).

In the case of CC(C)[C@@H]1NC(=O)[C@@H]2CCCN2C(=O)[C@@H](C)NC(=O)[C@H](CO)NC(=O)[C@H](C)NC(=O)[C@H](C(C)(C)C)NC(=O)[C@H](CCO)NC(=O)[C@H](Cc2c[nH]c3ccccc23)NC(=O)[C@H](CCO)NC(=O)[C@@H](CCN)NC(=O)[C@H](CCC(N)=O)NC(=O)[C@H](CCN)NC(=O)[C@H](Cc2ccc(O)cc2)NC(=O)[C@H]([C@@H](C)O)NC1=O (cyclo([dDab][hSer]W[hSer][Tle]AS[dA]PVTY[Dab]Q)), the MIC [4] is reported as over 64 µg/mL.
